Assay results published in PubChem BioAssay AID651560 (Sanford-Burnham Center for Chemical Genomics, 2012).
Hit rate of the full screen: of about 360,000 compounds, about 820 (0.23%) were called active. This is one part of a sample in which actives are shown more often than they occur.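 How the source made its calls: active means compounds that cut the enzyme signal by at least half of the control window in the single-dose screen; inactive means the rest.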

The compounds below were run against Low molecular weight phosphotyrosine protein phosphatase (Homo sapiens) (UniProt P24666) (assay: LMPTP phosphatase inhibitors, primary screen, biochemical, fluorescence intensity, uHTS (AID 651560;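 further: plate controls were DMSO wells with enzyme plus substrate for no effect and substrate without enzyme for full effect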)). Conditions: recombinant LMPTP-A, OMFP fluorogenic substrate, at 20 µM, active compounds read high.
Low molecular weight phosphotyrosine protein phosphatase (Homo sapiens), sequence (P24666 whole entry, looked up): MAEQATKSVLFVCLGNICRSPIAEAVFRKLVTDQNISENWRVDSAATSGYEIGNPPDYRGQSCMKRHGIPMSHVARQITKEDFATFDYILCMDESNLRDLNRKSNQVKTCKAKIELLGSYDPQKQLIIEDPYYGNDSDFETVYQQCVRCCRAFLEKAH
Method in brief: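 Assay system: LMPTP-A enzyme. Input: 0.625 nM LMPTP-A final. Probe or stimulus: 400 µM OMFP. Compound dosing: single 20 µM dose. Schedule: 50 min dark incubation at room temperature. Detection: fluorescence intensity of OMFP turnover product. Read-out: percent inhibition versus substrate-only and uninhibited controls. Benchmarks: no-enzyme low control, uninhibited high control.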

inhibition, active:
CCOCCCNc1nc(-c2ccccc2)nc2ccccc12 57.8%, Cn1c2ccccc2c(=O)c2c(=O)n(Cc3ccco3)c(COc3ccccc3)nc21 69%, O=c1ccc2c(-c3ccccc3S(=O)(=O)O)c3ccc(O)c(O)c3oc-2c1O 58.1%, O=C(Nc1ccncc1)c1cc(-c2ccccn2)nc2ccc(Br)cc12 51.5%, COc1ccc2c(c1)c(=Cc1ccc(N(C)C)cc1)c1cc(-c3ccccc3)[n+](C)n12 96.2%, CCOc1ccc(-c2nc(N)ncc2-c2ccccc2OC)c(O)c1 53.5%, O=C(COc1ccc(/C=N/NC(=O)c2ccc(O)cc2)cc1)Nc1ccc([N+](=O)[O-])cc1 71.4%

inhibition, inactive:
FC(F)(F)c1ccc2c3n(nc2c1)CCN=C3c1ccc(Cl)cc1 -0.582%, CCn1ccnc1CNC(=O)CC1C(=O)NCCN1CCCc1ccccc1 (centres undefined) -2.22%, COc1cc(OC)cc(/C(N)=N/O)c1 0.166%, C[C@H](CO)N1C[C@H](C)[C@@H](CN(C)S(=O)(=O)c2ccc(Oc3ccccc3)cc2)OCc2cn(nn2)CCCC1=O -0.314%, CSCCC(NC(=O)c1ccco1)C(=O)NCCc1ccc(F)cc1 (centres undefined) -1.2%, Cc1cccc(C)c1NC1=NC(=S)N(c2ccc(N(C)C)cc2)C1(C)C -0.864%, Cc1ccc(S(=O)(=O)N2[C@@H](c3ccc(Br)cc3)C(C(=O)O)=C[C@H]2CC2CCCC2)cc1 0.284%, CC(NC(=S)NNS(=O)(=O)c1ccc(C(C)(C)C)cc1)c1ccccc1 (centres undefined) 2.08%, COc1cc(Cl)c(C)cc1NC(=O)[C@@H]1CCCN1C(=O)c1cccs1 -1.01%, CCOC(=O)c1sc2nc(C)nc(SCC(N)=O)c2c1C -0.32%, COc1cccc(CNc2nc(NCc3cccs3)nc3ccsc23)c1 27%, COCc1ccc(CN2CCC(Oc3ccc(C(=O)NCc4ccccn4)cc3)CC2)o1 -0.769%, Nc1nc(C23CC4CC(CC(C4)C2)C3)cs1 -0.25%, C#CCN(N(C)c1ncc(C(F)(F)F)cc1Cl)S(=O)(=O)c1ccc2ccccc2c1 5.44%, O=S(=O)(NN=C1CCCCCCC1)c1ccc(Br)cc1 0.285%, COc1ccc(N(C)S(=O)(=O)c2cccc3nsnc23)cc1 -1.17%, COc1ccccc1N(CC(=O)NC1CCCC1)C(=O)C1(C)CC(=O)N=C2C=CC(C)=CN21 (centres undefined) -0.3%, CCCOc1ccc(C2C(C(=O)c3ccc(C)o3)=C(O)C(=O)N2CCCn2ccnc2)cc1 (centres undefined) 20.9%, CC1C(=O)N(Cc2cn(CC3CCCCC3)nn2)CCS(=O)(=O)N1Cc1ccc(-c2cccc(N(C)C)c2)cc1 (centres undefined) 2.27%, CN(C)C(=O)Cn1c(=O)n(S(=O)(=O)c2ccccc2)c2ccccc21 -0.0726%, O=C(CSc1ccc([N+](=O)[O-])cn1)Nc1ccc(N2CCOCC2)cc1 -0.239%, C=CCn1c(Oc2ccc(C(=O)OC)cc2)nc2c1c(=O)n(C)c(=O)n2C -1.9%, N#CCSc1nn(-c2ccc(F)cc2)c(=S)s1 -0.858%, CCCCNC(=O)Cn1nc(C)c(S(=O)(=O)N2CCOCC2)c1C -0.848%, CCC(C)N(C(=O)COC(=O)c1nc(Cl)ccc1Cl)C1CCS(=O)(=O)C1 (centres undefined) -0.848%, CC(=O)c1ccccc1NC(=O)CC1(CC(=O)O)CCCCC1 -1.06%, CN(C)c1cccc(C(=O)N2CCC(n3nccc3NC(=O)C3CCOC3)CC2)c1 (centres undefined) -1.94%, C[C@]12CC[C@H](O)CC1=CCC1C2CC[C@@]2(C)C1CC[C@@H]2NC(=O)CCC(=O)O (some centres undefined) -0.874%, C/C(=N\Nc1nc2ccccc2[nH]1)c1cccs1 1.27%, COc1cc(OC)cc(C(=O)NNC(=O)Cc2cccs2)c1 1.69%, FC(F)(F)c1cccc(-c2nc(COc3ccc(Cl)cc3Cl)no2)c1 2.97%, CC1(C)CC(=O)C2=C(C1)N=C1SCCC(=O)N1C2c1ccc(C(F)(F)F)cc1 (centres undefined) 0.279%, CCN1CCN(c2ccc(S(=O)(=O)N3CCCCC3)cc2NC(=O)Cc2c(Cl)cccc2Cl)CC1 1.2%, Cc1sc2ncnc(SCC(=O)Nc3ccc(CN4CCCC4)cc3)c2c1C 23.7%, CCOC1=C2CN(S(=O)(=O)c3ccc(C)cc3)[C@H](c3cccs3)C[C@H]2[C@H]2C(=O)N(c3ccccc3)C(=O)[C@H]2C1 0.231%, N#Cc1ccc(OCC(=O)NC(=O)NC2CCS(=O)(=O)C2)cc1 (centres undefined) -1.41%, Cc1cccc(NC(=S)N(CCN(C)C)C(C)c2ccco2)c1 (centres undefined) -1.32%, COc1ccc(NC(=O)CN2C(=O)CSC2=O)cc1 -1.92%, COc1cnc(SCc2ccc(Cl)c(Cl)c2)nc1Cl 3.06%, O=C(CC(=O)N/N=C\c1cccc(Cl)c1Cl)NCc1ccccc1 -1.17%, COCCNc1nc(-c2ccccc2)nc2c1oc1ccccc12 2%, Cn1c(=O)c2c(ncn2CC(=O)N/N=C/c2cn[nH]c2-c2ccc(F)cc2)n(C)c1=O -0.239%, CCCc1nc(-c2cc3cc(C)ccc3[nH]c2=O)no1 -2.23%, CN(CC(=O)Nc1ccc(Cl)cc1)C(=O)CNC(=O)c1ccc2ccccc2c1 0.862%, CCOc1ccc(N(CC(=O)NC2CCCCCC2)S(=O)(=O)c2c(C)[nH]c(=O)[nH]c2=O)cc1 -1.41%, CCN(c1ccc2c(c1)OCO2)S(=O)(=O)c1cc(Br)cc2c1N(C(=O)C1CC1)CC2 3.91%, CC1CCN(C(=S)c2cccc(O)c2)CC1 0.643%, CCOCCCNS(=O)(=O)Cc1ccccc1 -0.147%, OCCC#Cc1ccc(CN2CCN(Cc3ccsc3)C(CCO)C2)cc1 (centres undefined) 1.89%, C=CCOc1cccc(C2C(C(=O)c3ccc(C)o3)=C(O)C(=O)N2c2nnc(C)s2)c1 (centres undefined) 0.72%, CC1CCCC(C)N1C(=O)COC(=O)c1ccccc1C(=O)c1ccccc1 (centres undefined) -1.53%, Nc1ccc(Cl)c(S(=O)(=O)Nc2ccccc2Cl)c1 -0.587%
